Compound activity: PubChem BioAssay, several laboratories
Mdm2 ligase inh: Mdm2 E3 ligase (human) inhibition | Q00987 | 210,000 compounds, 0.11% hits | AID 1230 | cell-based MDM2 ubiquitination luciferase reporter, 2 h; 0 = plate control, 100 = twice control, blank-subtracted | signal enhancement, % at 5 µM;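 active means signal enhancement of 30% or more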;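 further: luminescence tracks abundance of the self-degrading MDM2-luciferase fusion protein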
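Assay system: stable mammalian line carrying autodegrading MDM2–luciferase fusion reporter; Input: 2000 cells in each well; Compound dosing: single-point 5 µM; Schedule: 2 h compound exposure at 37 °C; Signal: SteadyLite luciferase luminescence after 15 min room-temperature reagent incubation; Evaluation: % luminescence enhancement versus blank-corrected plate control mean; Benchmarks: plate controls and plate blanks.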
B2AR ag: human beta-2 adrenergic receptor agonism by FAP; Am2.2-beta2AR cells, FAP receptor internalization, flow cytometry; response, % (concentration not given with the values); 340,000 compounds, 0.43% hits;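 active means response above a set limit, near 3 SD of response in nonfluorescent compounds, cut at about 42% in these data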
Dynein transport: dynein cargo transport inhibition. 3617.4 mouse cells, GR-EGFP nuclear translocation imaging; test concentration mostly 20 µM; stimulated with dexamethasone, 1 µM; hits give low values. z-score, hits read low. 220,000 compounds, 0.47% hits;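 active means plate z-score of nuclear minus cytoplasmic receptor signal below a set negative limit, without overly bright fluorescence or cell loss, cut at about -3.5 in these data, passing the limit was not always enough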;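 further: z-score of nuclear minus cytoplasmic ring GR-EGFP intensity difference per well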
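Also added – dexamethasone, 1.0 µM final · Buffer or medium – tet-free, stripped-serum medium · Schedule – induction 48 h, compound 1 h, agonist 30 min · Detection – formaldehyde fixation, Hoechst nuclear stain, 10x automated fluorescence imaging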
CHOP UPR activ: apoptotic UPR (CHOP) activation. CHO-CHOP luciferase reporter, luminescence; percent of tunicamycin response over DMSO baseline. activation, % at 10 µM. 330,000 compounds, 0.34% hits. AID 449763;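 active means at 10 µM dose, activation of 40% or more, normalized to positive control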;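 further: 100% = tunicamycin at 10 µg/mL and 0% = DMSO alone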
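assay system = CHO CHOP reporter cells | amount = 500 CHO-CHOP cells per well | buffer or medium = F12 with 10% FBS | incubation = 16-18 h cell attachment, then 6 h compound exposure, 37 °C | detection = luminescence read with Steady-Glo | read-out = percent activation relative to tunicamycin control | controls = tunicamycin high control, DMSO low control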
Mdm2-MdmX inh: disrupts the human Mdm2-MdmX interaction | O15151+Q00987 | inhibition, % at 8 µM | SaOS-2 split-luciferase Mdm2/MdmX complementation, luminescence | 330,000 compounds, 3% hits;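 active means inhibition of at least 50% at 8 µM in the primary screen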
Target sequence (O15151 whole entry, looked up): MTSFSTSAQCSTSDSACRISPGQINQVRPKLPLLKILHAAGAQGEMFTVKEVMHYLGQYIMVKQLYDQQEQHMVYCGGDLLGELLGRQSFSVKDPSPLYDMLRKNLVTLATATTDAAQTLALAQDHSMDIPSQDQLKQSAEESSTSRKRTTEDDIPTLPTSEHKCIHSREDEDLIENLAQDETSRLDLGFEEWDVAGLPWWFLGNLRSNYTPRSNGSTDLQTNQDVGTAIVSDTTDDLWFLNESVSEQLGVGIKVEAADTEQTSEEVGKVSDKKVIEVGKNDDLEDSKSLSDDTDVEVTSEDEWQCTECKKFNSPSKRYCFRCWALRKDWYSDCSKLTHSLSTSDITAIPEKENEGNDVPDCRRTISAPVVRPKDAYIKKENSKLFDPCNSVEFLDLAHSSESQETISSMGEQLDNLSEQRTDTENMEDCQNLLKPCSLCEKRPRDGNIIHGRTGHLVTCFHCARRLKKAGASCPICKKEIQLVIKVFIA
Target sequence (Q00987 whole entry, looked up): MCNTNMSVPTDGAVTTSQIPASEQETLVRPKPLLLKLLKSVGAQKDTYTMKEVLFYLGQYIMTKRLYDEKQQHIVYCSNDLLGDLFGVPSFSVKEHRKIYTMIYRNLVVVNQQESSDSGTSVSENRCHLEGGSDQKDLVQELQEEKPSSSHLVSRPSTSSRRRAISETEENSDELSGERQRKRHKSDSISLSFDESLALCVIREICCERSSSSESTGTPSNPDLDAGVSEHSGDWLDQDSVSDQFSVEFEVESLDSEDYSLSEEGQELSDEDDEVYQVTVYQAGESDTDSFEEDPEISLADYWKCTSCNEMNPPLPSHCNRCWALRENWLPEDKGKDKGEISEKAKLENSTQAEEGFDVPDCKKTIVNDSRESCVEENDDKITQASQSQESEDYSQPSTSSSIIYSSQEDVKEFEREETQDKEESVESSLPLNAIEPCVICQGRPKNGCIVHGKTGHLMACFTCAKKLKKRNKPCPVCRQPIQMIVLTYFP
UPR XBP1 act: activators of adaptive arm of unfolded protein response (XBP1); CHO-XBP1 luciferase reporter, IRE1-XBP1 UPR activation, luminescence; percent of tunicamycin response, DMSO as zero; activation, % at 20 µM; 330,000 compounds, 0.33% hits;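 active means versus positive control, 20 µM dose yields 30% or more activation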;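 further: 100% = tunicamycin at 10 µg/mL and 0% = DMSO only wells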
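Assay system: CHO-XBP1 luciferase reporter cells; Schedule: 6 h treatment, 37 °C; Detection: glow luminescence from Steady-Glo reagent; Benchmarks: high control tunicamycin 10 µg/mL final, low control DMSO vehicle only.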
Mdm2-MdmX conf: confirmation of human Mdm2/MdmX interaction inhibitors. shares compounds with Mdm2-MdmX inh. Mdm2-MdmX binding, luminescent assay. inhibition, % at 8 µM. 10,000 compounds, 55% hits; in the data active means inhibition above about 40%
FLuc counter: inhibits full-length luciferase, flagging false Mdm2/MdmX hits | AID 504607 | SaOS-2 full-length luciferase counterscreen, luminescence | inhibition, % at 8 µM | 6,200 compounds, 77% hits | shares compounds with Mdm2-MdmX inh;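 active means mean inhibition at 8 µM reaching about 37%, which flags the compound as non-specific, limit read from the data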;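 further: p53-null SaOS-2 cells with luciferase driven by a doxycycline-inducible promoter; compound on cells about two nights before reading with doxycycline added after day one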
Starred values were filed as active, the others as inactive; . = not tested or not shown. Only some compounds are listed: those with a hit (about 3.7% of all), similar ones and a draw of the others.

SMILES	Mdm2 ligase inh	B2AR ag	Dynein transport	CHOP UPR activ	Mdm2-MdmX inh	UPR XBP1 act	Mdm2-MdmX conf	FLuc counter
Cc1cc(C=C2C(=O)c3ccccc3C2=O)c(C)n1-c1ccccc1	-80	-7	0.12	-8	62*	-4	56*	34
COCCn1c(N)c(S(=O)(=O)c2cccs2)c2nc3ccccc3nc21	-12	5	-0.52	1	31	-3	.	.
Cc1ccc(SCC(=O)OC(C)C(=O)NC2CCCCC2C)c(C)c1 (stereo unspecified)	.	-3	.	-1	8	-2	.	.
COc1cccc(-c2nn(C)c3sc(C(=O)NCc4ccc(C)o4)cc23)c1	-13	26	-2.1	0	70*	-2	15	.
CCc1nc2ccccc2c(C(=O)OCC(=O)Nc2cccc(S(=O)(=O)N3CCOCC3)c2)c1C	0	23	-0.89	3	66*	8	75*	45*
COc1ccccc1NC1=C(N2CCCCC2)C(=O)c2ccccc2C1=O	-15	0	0.43	0	74*	0	46*	4
O=[N+]([O-])c1ccc(O)c(/C=N/Nc2ncnc3c2cnn3-c2ccccc2)c1	.	21	.	9	91*	6	91*	21
Cc1cc2[nH]c3c(c[n+](C)c4ccccc34)c2cc1C	-3	19	-4.4*	6	101*	-1	100*	51*
CCC(=O)NC(C)c1cc(Cl)c2cccnc2c1O (stereo unspecified)	.	-4	.	0	39	2	.	.
Nc1c(-c2ccccn2)cnn1-c1nc(-c2ccc(F)cc2)cs1	4	0	-1.6	3	-17	3	.	.
O=C(NCCC1CCCCN1S(=O)(=O)c1cccs1)C(=O)Nc1ccccc1 (stereo unspecified)	.	-18	.	3	2	2	.	.
C=CCn1c(CSc2ccccc2[N+](=O)[O-])n[nH]c1=S	.	12	.	0	9	1	.	.
Cc1c(C(=O)OCC(C)C)[nH]c2c1C(=O)CC(c1ccco1)C2 (stereo unspecified)	-14	26	-0.7	3	75*	8	54*	77*
CCCCc1nc2cc(C(=O)NCc3cc(C)n(C)n3)ccc2o1	.	-8	.	5	0	-2	.	.
Cc1cc2occ(CC(=O)N(C)CC(=O)Nc3ccc(F)cc3)c2cc1C	.	5	.	0	33	-2	.	.
CSc1ncnc2ncn(C)c12	.	-8	.	.	.	.	.	.
O=C(O)c1cc2c(s1)-c1ccccc1CC2	5	15	0.85	1	15	-3	.	.
O=C(NCC1CCCO1)C(=O)N/N=C/c1c(F)cccc1Cl (stereo unspecified)	.	-3	.	3	-6	0	.	.
Cc1cccnc1Nc1nc(-c2ccccc2)cs1	.	0	.	5	-219	-4	.	.
O=C(Nc1ccnn1C1CCNCC1)c1ccc2c(c1)OCO2	.	-11	.	.	.	.	.	.
NC(=O)C1CCN(c2nc(-c3cccc(Cl)c3)cs2)CC1	.	-1	.	5	-28	5	.	.
CCSc1ncc(/C=N/Nc2ccc([N+](=O)[O-])cc2)n1C	-4	8	-0.94	9	69*	4	-87	.
COc1ccc(CNC(=O)CCC(=O)Nc2ccc(Cl)cc2)cc1	.	-1	.	-3	-20	-3	.	.
N/C(=N\OC(=O)c1cccc2ccccc12)c1cccc([N+](=O)[O-])c1	-9	10	0.58	2	76*	-2	58*	128*
Cc1ccc2sc(N(CCCN(C)C)C(=O)c3ccc(S(=O)(=O)N(C)C4CCCCC4)cc3)nc2c1C	.	29	.	3	99*	14	54*	67*
SMILES	Mdm2 ligase inh	B2AR ag	Dynein transport	CHOP UPR activ	Mdm2-MdmX inh	UPR XBP1 act	Mdm2-MdmX conf	FLuc counter
CCc1ccc(Oc2ncnc(N)c2[N+](=O)[O-])cc1	-27	-7	-0.96	-2	13	-3	.	.
Nc1cccc(N=[N+]([O-])c2cccc(N)c2)c1	.	-1	.	.	.	.	.	.
CC(=O)c1ccc2c(c1)N(CCCN1CCC(CCO)CC1)c1ccccc1S2	.	7	.	-1	18	-3	.	.
COC(=O)c1ccc(-c2ccc(OC)c([C@H]3[C@H]4C=CC[C@@H](C)[C@@H]4C(=O)N3Cc3ccccc3)c2)cc1	10	17	-0.46	1	62*	1	45*	46*
Cc1ccc([N+](=O)[O-])c2cccnc12	-15	-10	0.35	0	15	-2	.	.
Cc1cnc(NC(=O)CN2CCN(c3ccccn3)CC2)s1	-13	1	-0.14	-2	67*	-3	63*	64*
NS(=O)(=O)c1ccc(N2N=C(c3ccccc3)CC2c2ccccc2)cc1 (stereo unspecified)	-7	-2	0.34	0	12	-3	.	.
COc1cc(OC)cc(-c2nnc(NC(=O)CCS(=O)(=O)c3ccc(C)cc3)o2)c1	.	12	.	-1	51*	-4	61*	72*
CCOc1ccc(CN2CCC(C(=O)Nc3cccc(-c4ccn[nH]4)c3)CC2)cc1Cl	.	16	.	4	61*	-5	0	.
COc1ccc(C(=O)CN2C(=O)c3ccccc3S2(=O)=O)cc1Br	.	9	.	-2	23	-8	.	.
CC(C)(C)c1ccc(OCC(=O)N/N=C/c2cc(Br)ccc2OC(=O)c2ccco2)cc1	-18	9	-0.35	26	82*	-1	79*	27
CC(C)(C)OC(=O)C(C1NC(C(=O)O)C(C)(C)S1)N1C(=O)c2ccccc2C1=O (stereo unspecified)	.	-1	.	.	.	.	.	.
Cc1ccc(NC(CNS(=O)(=O)c2ccc(Cl)cc2)c2ccccc2)cc1 (stereo unspecified)	-5	-1	0.027	-2	52*	-5	20	.
COc1ccc(C)cc1NC(=O)c1ccccc1NS(=O)(=O)c1ccc(Cl)s1	-16	20	-0.34	0	89*	1	79*	32
